PERK inhibitor: blocks human PERK kinase | AID 1416 | Q9NZJ5 | inhibition, % at 5.6 µM | actives 0.17% (n = 220,000) | CHO PERK-DD fusion, SEAP luminescence translation reporter;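 active means inhibition above the mean inhibition of all tested compounds plus 3 SD, set separately per screening campaign, cut at about 2.9% in these data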;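 further: PERK kinase domain activated by AP20187 dimerizer at 100 nM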
AHR activator: human AHR activation; P35869; AHR-responsive luciferase reporter cells, luminescence; activation, % at 5 µM; actives 2.5% (n = 320,000); in the data active means activation above about 47%
STAT1 act: increases IFN-gamma driven STAT1 reporter signal; NIH 3T3 STAT1-luciferase reporter, luminescence; 100% = IFN-gamma alone, no compound; activation (% of control), % at 5.5 µM; actives 2.6% (n = 200,000);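 active means activation above the screen-wide mean activation plus 3 SD, cut at about 130% in these data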
NF-kB neuron act: raises NF-kB expression in human neuronal cells. NF-kB reporter expression; hits give high values. fold change at 12.5 µM. actives 1.6% (n = 190,000); in the data active means fold change above about 3.3
APP 5'UTR act: APP 5'UTR luciferase reporter activation | SH-SY5Y APP 5'UTR luciferase reporter, luminescence; zero percent = DMSO vehicle wells | activation, % at 2 µM | actives 1% (n = 190,000);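 active means activation above a set limit, based on mean plus 3 SD of controls, cut at about 140% in these data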
MDM2 E3 inh: blocks human Mdm2 ubiquitin ligase activity; Q00987; cell-based MDM2 ubiquitination luciferase reporter, 2 h; 0 = plate control, 100 = twice control, blank-subtracted; signal enhancement, % at 5 µM; actives 0.11% (n = 210,000); AID 1230;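 active means signal enhancement of 30% or more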;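 further: luminescence tracks abundance of the self-degrading MDM2-luciferase fusion protein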
Target sequence (Q00987 whole entry, looked up, the tested form may be a part): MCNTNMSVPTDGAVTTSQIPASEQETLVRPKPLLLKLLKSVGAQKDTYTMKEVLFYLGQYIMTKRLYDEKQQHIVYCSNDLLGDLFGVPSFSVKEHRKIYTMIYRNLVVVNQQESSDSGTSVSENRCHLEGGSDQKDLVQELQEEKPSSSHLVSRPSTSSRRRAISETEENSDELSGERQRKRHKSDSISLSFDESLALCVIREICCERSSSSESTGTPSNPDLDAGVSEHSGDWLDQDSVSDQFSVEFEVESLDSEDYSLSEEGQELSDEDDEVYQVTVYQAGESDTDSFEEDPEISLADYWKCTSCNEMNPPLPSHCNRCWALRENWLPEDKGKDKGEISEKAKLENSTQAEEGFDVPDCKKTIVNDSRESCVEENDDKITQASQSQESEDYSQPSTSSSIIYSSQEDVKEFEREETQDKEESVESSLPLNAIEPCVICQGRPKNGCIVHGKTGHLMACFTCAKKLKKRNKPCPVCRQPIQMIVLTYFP
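Material: stable MDM2–luciferase fusion reporter cells / Quantity: 2000 cells/well / Dosing: single 5 µM compound dose, 0.2% final DMSO / Buffer or medium: DMEM / Schedule: 4 h cell settling then 2 h compound exposure, 37 °C / Detection: luminescence with SteadyLite reagent, 15 min at room temperature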
Numbers stand for hits. An excerpt weighted towards active compounds, which were near 4.5% of everything screened.

How did COC(=O)c1ccccc1NC(=O)C(C)c1ccc([N+](=O)[O-])cc1 (stereo not drawn) do in these assays?
PERK inhibitor: inactive; AHR activator: inactive; STAT1 act: inactive; NF-kB neuron act: inactive; APP 5'UTR act: inactive; MDM2 E3 inh: inactive

How did O=C(Nc1ccsn1)c1ccc(Cl)cc1Cl do in these assays?
PERK inhibitor: inactive; AHR activator: inactive; MDM2 E3 inh: inactive

What do the screens show for `CCN1CCN(C(=O)/C(=C/c2cccs2)NC(=O)c2ccc(C)c(C)c2)CC1`?
AHR activator: inactive

How did O=C(Cc1ccc(S(=O)(=O)N2CCOCC2)s1)Nc1ccc(S(=O)(=O)N2CCCCC2)cc1 do in these assays?
AHR activator: inactive

How did COc1ccc(N=CC2=C(O)c3ccccc3C2=O)c(OC)c1 do in these assays?
PERK inhibitor: inactive; AHR activator: 53.9; STAT1 act: inactive; NF-kB neuron act: inactive; APP 5'UTR act: 176.5; MDM2 E3 inh: inactive

What do the screens show for `CN(c1ccccc1)S(=O)(=O)c1cccc(C(=O)N2CCN(c3ccccn3)CC2)c1`?
PERK inhibitor: inactive; AHR activator: 64.2; STAT1 act: inactive; NF-kB neuron act: inactive; APP 5'UTR act: inactive; MDM2 E3 inh: inactive

What do the screens show for `CN(C)c1ccc(Nc2cc(Cl)ncn2)cc1`?
AHR activator: 73

How did O=C(Cc1cn2ccsc2n1)Nc1nc2c(s1)CCCC2 do in these assays?
PERK inhibitor: inactive; AHR activator: inactive; STAT1 act: inactive; NF-kB neuron act: inactive; APP 5'UTR act: inactive; MDM2 E3 inh: inactive

How did CCC(CO)[n+]1c(C)cc(/C=C2\Sc3ccccc3N2Cc2ccccc2)cc1C (stereo not drawn) do in these assays?
PERK inhibitor: inactive; AHR activator: inactive; STAT1 act: inactive; NF-kB neuron act: inactive; APP 5'UTR act: inactive; MDM2 E3 inh: inactive

What do the screens show for `CCCCCOCC(O)CCC(=O)NN` (stereo not drawn)?
PERK inhibitor: inactive; AHR activator: inactive; STAT1 act: inactive; NF-kB neuron act: inactive; APP 5'UTR act: inactive; MDM2 E3 inh: inactive

What do the screens show for `COc1ccc(C(=O)Nc2ccc(C(F)(F)F)n(C)c2=O)cc1`?
PERK inhibitor: inactive; AHR activator: inactive; STAT1 act: inactive; NF-kB neuron act: inactive; APP 5'UTR act: inactive; MDM2 E3 inh: inactive

Results for Cc1ccc(N=Nc2c(N)nn3c(N)c(C#N)c(C)nc23)cc1 ?
PERK inhibitor: inactive; AHR activator: 75; STAT1 act: 129; NF-kB neuron act: inactive; APP 5'UTR act: inactive; MDM2 E3 inh: inactive

Results for Cc1ccc(NC(=O)Cn2nc(C)c(S(=O)(=O)N(C)C)c2C)cc1C ?
PERK inhibitor: inactive; AHR activator: inactive; STAT1 act: inactive; NF-kB neuron act: inactive; APP 5'UTR act: inactive; MDM2 E3 inh: inactive

How did CC(=O)c1c(C)[nH]c(C(=O)Nc2cc(F)ccc2C)c1C do in these assays?
AHR activator: 58.2

Results for Nc1ccccc1SC1CC(=O)N(c2ccc3c(c2)OCO3)C1=O (stereo not drawn) ?
PERK inhibitor: inactive; AHR activator: 72; MDM2 E3 inh: inactive

How did O=C(c1ccccc1)c1ccccc1C(=O)N1CCCC1 do in these assays?
PERK inhibitor: inactive; AHR activator: inactive; STAT1 act: inactive; NF-kB neuron act: 6.37; APP 5'UTR act: inactive; MDM2 E3 inh: inactive

Results for COc1cc(CNCc2ccncc2)cc(OC)c1OC ?
AHR activator: inactive

What do the screens show for `COc1ccccc1NC(=O)C(C)N1C(=O)C2CCCCC2C1=O` (stereo not drawn)?
AHR activator: inactive

How did CCOc1ccc(NC(=O)COC(=O)c2c(OC)cccc2OC)cc1 do in these assays?
PERK inhibitor: inactive; AHR activator: inactive; STAT1 act: inactive; NF-kB neuron act: inactive; APP 5'UTR act: inactive; MDM2 E3 inh: inactive

What do the screens show for `CCN1CCN(CC(=O)Nc2c(OC)cccc2OC)CC1`?
AHR activator: inactive

How did Clc1ccc(OCc2cnc(Cl)s2)cc1 do in these assays?
PERK inhibitor: inactive; AHR activator: inactive; STAT1 act: inactive; NF-kB neuron act: inactive; APP 5'UTR act: inactive; MDM2 E3 inh: inactive

How did Nn1c(SCc2ccccc2)nc2c(cnn2-c2ccccc2)c1=O do in these assays?
PERK inhibitor: inactive; AHR activator: inactive; STAT1 act: 135.0; NF-kB neuron act: inactive; APP 5'UTR act: inactive; MDM2 E3 inh: inactive

How did CCN(CC)CCN1C(=O)C(=O)/C(=C(/O)c2ccc(S(=O)(=O)N3CCOCC3)cc2)C1c1ccccc1 (stereo not drawn) do in these assays?
AHR activator: inactive

How did CC1=C(C)/C(=N\OS(=O)(=O)c2ccc(C)cc2)C=CC1=O do in these assays?
PERK inhibitor: inactive; AHR activator: inactive; STAT1 act: inactive; NF-kB neuron act: inactive; APP 5'UTR act: inactive; MDM2 E3 inh: inactive

Results for Cc1cc(Cl)ccc1NC(=S)Nc1ccccn1 ?
PERK inhibitor: inactive; STAT1 act: 130; NF-kB neuron act: inactive; APP 5'UTR act: inactive; MDM2 E3 inh: inactive

Results for O=c1cc(-c2ccccc2Cl)oc2c(NS(=O)(=O)c3ccccc3OC(F)(F)F)ccc(O)c12 ?
AHR activator: inactive; MDM2 E3 inh: inactive

How did COCCNC(=O)c1cc(-c2cccs2)on1 do in these assays?
PERK inhibitor: inactive; AHR activator: inactive; STAT1 act: 134.8; NF-kB neuron act: 6.39; APP 5'UTR act: inactive; MDM2 E3 inh: inactive

Results for CCC(=O)NCCc1cc2ccc(C)cc2[nH]c1=O ?
PERK inhibitor: 3.3; AHR activator: inactive; STAT1 act: inactive; NF-kB neuron act: inactive; APP 5'UTR act: inactive; MDM2 E3 inh: inactive

How did Cc1cc(C(=O)COC(=O)c2ccncc2)c(C)n1CCc1ccc(F)cc1 do in these assays?
PERK inhibitor: inactive; AHR activator: inactive; STAT1 act: inactive; NF-kB neuron act: inactive; APP 5'UTR act: inactive; MDM2 E3 inh: inactive

What do the screens show for `COc1ccc(/C(C)=N/Nc2ccc(F)cc2F)c(O)c1`?
PERK inhibitor: inactive; AHR activator: inactive; STAT1 act: 133; NF-kB neuron act: inactive; APP 5'UTR act: inactive; MDM2 E3 inh: inactive

How did Cc1ccc(NC(=O)/C=C/c2cccs2)c([N+](=O)[O-])c1 do in these assays?
PERK inhibitor: inactive; AHR activator: inactive; STAT1 act: 145.8; NF-kB neuron act: 6.98; APP 5'UTR act: 173.3; MDM2 E3 inh: inactive

Results for Cc1ccc2oc(-c3ccc(NC(=O)c4cccnc4)cc3)nc2c1 ?
PERK inhibitor: inactive; AHR activator: inactive; STAT1 act: 144; NF-kB neuron act: inactive; APP 5'UTR act: 225; MDM2 E3 inh: inactive

What do the screens show for `O=C(Nc1cc2c(cc1Cl)OCCCO2)c1ccco1`?
PERK inhibitor: inactive; AHR activator: inactive; STAT1 act: 146.5; NF-kB neuron act: inactive; APP 5'UTR act: inactive; MDM2 E3 inh: inactive

What do the screens show for `COc1ccc(N2CCN(C(=O)c3ccc(CNS(=O)(=O)c4cccc(OC)c4)cc3)CC2)cc1`?
AHR activator: inactive

What do the screens show for `CC(=O)N1CCc2[nH]c3ccccc3c2C1`?
PERK inhibitor: 3.3; AHR activator: inactive; STAT1 act: inactive; NF-kB neuron act: inactive; APP 5'UTR act: inactive; MDM2 E3 inh: inactive

Source: PubChem (several laboratories)
